S100A4 MyoIIA = inhibitors of S100A4-myosin IIA peptide binding, primary screen, biochemical, fluorescence polarization, TAMRA-MyoIIA peptide; Protein S100-A4 (Homo sapiens), P26447; inhibition, % at 10.7 µM; 0.14% of 360,000 active;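 active = mean inhibition of at least 70% across replicates, with every replicate also reaching that level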
Target sequence (P26447 whole entry, looked up): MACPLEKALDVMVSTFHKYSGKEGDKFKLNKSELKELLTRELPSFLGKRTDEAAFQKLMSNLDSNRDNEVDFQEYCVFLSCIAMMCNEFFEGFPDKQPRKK
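Material: S100A4 monomer (human). Medium: Calcium-containing HEPES buffer, pH 7.2. Probe or stimulus: labelled myosin peptide probe, 5 nM. Compound dosing: one concentration per compound. Timing: polarization read 5 min after assay mix addition, stable 5–60 min. Benchmarks: DMSO as neutral control, TFP as positive control.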
PDI turbidity = inhibitors of human PDI, primary screen, biochemical, turbidity, single point, plate reader; PDI insulin aggregation turbidity, A650, 90 min; inhibition, % at 10 µM; 0.052% of 350,000 active; AID 588391, 2011;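 active = mean inhibition across replicates of 30% or more, whatever share of single replicates reach that level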
Target sequence (P07237 whole entry, looked up): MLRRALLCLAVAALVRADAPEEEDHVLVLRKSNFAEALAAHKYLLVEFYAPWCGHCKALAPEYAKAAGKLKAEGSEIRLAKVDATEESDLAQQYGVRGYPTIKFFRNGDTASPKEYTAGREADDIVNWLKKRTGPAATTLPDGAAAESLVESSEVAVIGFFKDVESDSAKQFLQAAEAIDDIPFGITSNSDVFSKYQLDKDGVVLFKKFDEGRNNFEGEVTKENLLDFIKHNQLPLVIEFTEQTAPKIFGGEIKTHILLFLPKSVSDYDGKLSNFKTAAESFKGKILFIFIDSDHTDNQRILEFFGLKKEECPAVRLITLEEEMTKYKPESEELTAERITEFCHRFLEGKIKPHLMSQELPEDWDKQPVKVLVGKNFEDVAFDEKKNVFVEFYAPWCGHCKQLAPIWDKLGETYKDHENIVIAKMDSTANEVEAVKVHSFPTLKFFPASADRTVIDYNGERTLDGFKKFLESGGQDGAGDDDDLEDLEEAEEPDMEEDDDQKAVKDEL
SIRT5 block = SIRT5 desuccinylase inhibitors, primary screen, biochemical, fluorescence imaging, single point, set 5 | AID 652115, 2013 | inhibition, % at 15 µM | 1.1% of 330,000 active | Purified SirT5, succinyl-peptide AMC, trypsin-coupled fluorescence; in the data active = inhibition above about 15%
GSIS activator = GLuc luminescence reporter in INS-1E cells, primary screen for activators of glucose-dependent secretion of insulin. 0.61% of 370,000 active. AID 743287, 2014. INS-1E GLuc reporter insulin secretion, 2-3 h. activation, % at 16.6 µM;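 active = lowest replicate activation of at least 40%, so every replicate reaches that level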
ERp5 inh = inhibitors of ERp5-driven insulin aggregation, primary screen, biochemical, turbidity, absorbance 650 nm, single point; AID 651711, 2012; 0.05% of 350,000 active; Protein disulfide-isomerase A6 (Homo sapiens), Q15084; 90 min; inhibition, % at 9.99 µM;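 active = mean replicate inhibition above about 25%, with every replicate also reaching it, limit read from the data, passing the limit was not always enough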
Large screens that a line does not name were inactive. Shown are actives, neighbours in structure and some others; about 1.5% of the full set was active somewhere.

CC(C)NC(=O)N1C[C@@H]2N[C@H](C1)C2c1ccccc1 (some centres undefined)	none (no result: S100A4 MyoIIA, PDI turbidity, SIRT5 block, ERp5 inh)
CCCCn1c(O)c(/C=C2/C=CC=N2)c(=O)[nH]c1=O	GSIS activator 56
COC(=O)[C@@H]1[C@@H](CO)[C@@H]2Cn3c(ccc(-c4ccccc4OC)c3=O)[C@H]1N2Cc1ccccc1	none (no result: PDI turbidity, SIRT5 block, ERp5 inh)
FC(F)(F)CN1C[C@@H]2N[C@H](C1)C2c1ccc(Br)cc1 (some centres undefined)	none (no result: S100A4 MyoIIA, PDI turbidity, SIRT5 block, ERp5 inh)
O=C(Cc1cccnc1)N1CCCCN2[C@@H](CO)[C@H](c3ccc(C#CC4CC4)cc3)[C@@H]2C1	none (no result: PDI turbidity, GSIS activator)
CCc1ccc2nc(N3CCC(C(=O)N4CCC5(CC4)OCCO5)CC3)sc2c1	SIRT5 block 30
Cc1[nH]c2ccc(OC(F)(F)F)cc2c1CCNCc1ccc(Cl)cc1	GSIS activator 214
COc1ccc(CN2C(=O)NC(=O)/C(=C/c3ccc([N+](=O)[O-])s3)C2=O)cc1	SIRT5 block 41 (no result: GSIS activator)
OC[C@@H]1Nc2ccc(C#Cc3cccnc3)cc2[C@H]2NCC[C@@H]12	none (no result: S100A4 MyoIIA, PDI turbidity, SIRT5 block, ERp5 inh)
O=C1NC(=O)N(c2ccccc2F)C(=O)/C1=C/c1ccc(Sc2nc3ccccc3[nH]2)o1	S100A4 MyoIIA 171, SIRT5 block 23 (no result: GSIS activator)
CC1CCCN(c2ccc(C(=O)N3CCC4(CC3)OCCO4)cc2[N+](=O)[O-])C1 (centres undefined)	none
COc1ccc(/C=C2/C(=O)N(Cc3ccco3)C(=O)N(C(C)C)C2=O)cc1	SIRT5 block 25
Cc1nn(Cc2ccc(Cl)cc2Cl)c(Cl)c1C(=O)Nc1ccc(OC(F)F)cc1	GSIS activator 71 (no result: S100A4 MyoIIA, SIRT5 block, ERp5 inh)
O=C1NC(=O)N(Cc2ccc(F)cc2)C(=O)/C1=C\c1ccc(N2CCCC2)cc1	none
CC1CN(c2cc([N+](=O)[O-])ccc2Cl)CC(C)N1 (centres undefined)	GSIS activator 41
C[C@]12CCC3C(CCC4=C/C(=N/OCC(=O)NC(CCC(N)=O)C(=O)O)CC[C@@]43C)C1CCC2O (some centres undefined)	none
CCOC(=O)[C@]12Cc3cc(OC)ccc3[C@H]1N(C1CCCCC1)C(=O)c1cc(OC)ccc12	GSIS activator 325 (no result: PDI turbidity)
O=C(O)[C@@H]1[C@@H](CO)[C@@H]2Cn3c(ccc(-c4cccnc4)c3=O)[C@H]1N2S(=O)(=O)c1ccccc1F	none (no result: PDI turbidity)
C=CCn1c(O)c(/C=C2/C=CC=N2)c(=O)[nH]c1=O	none
CN1CCN(c2cc([N+](=O)[O-])ccc2Cl)CC1	none
O=P(Oc1ccccc1)(N1CCOCC1)N1CCOCC1	none
CN1[C@@H]2CN(CC3CC3)C[C@H]1C2c1ccc(Br)cc1 (some centres undefined)	none (no result: S100A4 MyoIIA, PDI turbidity, SIRT5 block, ERp5 inh)
CCNc1nc(Cl)nc(NC(C)C)n1	GSIS activator 71 (no result: S100A4 MyoIIA, SIRT5 block, ERp5 inh)
Cc1ccc2nc(N3CCC(C(=O)N4CCC5(CC4)OCCO5)CC3)sc2c1	none (no result: S100A4 MyoIIA, SIRT5 block, GSIS activator, ERp5 inh)
COC(=O)C1=C(c2cccc(OCc3ccccc3)c2)C[C@@H]2CC[C@H]1N2C(=O)NCCCOC(C)C	SIRT5 block 27
O=C1NC(=S)N(c2ccccc2)C(=O)/C1=C/c1ccco1	SIRT5 block 38
COc1ccc(CN2CCN(C(=O)Cc3ccccc3)CC2)c(OC)c1	none (no result: S100A4 MyoIIA, SIRT5 block, ERp5 inh)
O=C(COc1ccc(Cl)cc1)N1CCN(Cc2ccccc2)CC1	SIRT5 block 16
O=C(NC[C@H]1CC[C@H]2[C@H](CN2Cc2cccnc2)O1)C1CC1	none (no result: PDI turbidity, GSIS activator)
O=C1NC(=O)N(Cc2ccc(F)cc2)C(=O)/C1=C\c1ccc([N+](=O)[O-])s1	SIRT5 block 28 (no result: GSIS activator)
Cc1ccc(-n2c(/C=C/c3ccc4c(c3)OCO4)nc3ccccc3c2=O)cc1	none (no result: S100A4 MyoIIA, PDI turbidity, SIRT5 block, ERp5 inh)
CCOc1cccc(N2C(=O)/C(=C/c3ccco3)C(=O)NC2=S)c1	SIRT5 block 36
Cc1nn(Cc2ccc(Cl)cc2Cl)c(Cl)c1C(=O)O	none
CC(C)NC(=O)N1CC2C(c3ccccc3)C(C1)N2C (centres undefined)	none (no result: S100A4 MyoIIA, PDI turbidity, SIRT5 block, ERp5 inh)
C[C@]12CCC3C(CCC4=C/C(=N/OCC(=O)NC(CCC(=O)O)C(=O)O)CC[C@@]43C)C1CCC2O (some centres undefined)	GSIS activator 44
FC(F)(F)CN1C[C@@H]2C(c3ccc(Br)cc3)[C@H](C1)N2CC1CC1 (some centres undefined)	none (no result: S100A4 MyoIIA, PDI turbidity, SIRT5 block, ERp5 inh)
CCN1C(=O)C(=C/C=C/c2ccco2)C(=O)N(CC)C1=S	SIRT5 block 21
CN1CC(C(=O)c2ccc(Cl)cc2)C(c2ccccc2)C1 (centres undefined)	SIRT5 block 27
COc1ccc(C#Cc2ccc([C@@H]3[C@@H](CO)N4CCCCN(C(=O)Cc5ccncc5)C[C@@H]34)cc2)cc1	none (no result: PDI turbidity)
O=C(O)[C@@H]1[C@@H](CO)[C@@H]2Cn3c(ccc(-c4ccncc4)c3=O)[C@H]1N2S(=O)(=O)c1ccccc1F	none (no result: S100A4 MyoIIA, PDI turbidity, SIRT5 block, ERp5 inh)
COC(=O)[C@H]1[C@H](CO)[C@H]2Cn3c(ccc(-c4ccccc4)c3=O)[C@@H]1N2CC1CCOCC1	none (no result: PDI turbidity)
COc1cccc(-c2ccc3n(c2=O)C[C@@H]2[C@@H](CO)[C@H](C(=O)O)[C@H]3N2Cc2ccccc2F)c1	none (no result: S100A4 MyoIIA, PDI turbidity, SIRT5 block, ERp5 inh)
CS(=O)(=O)c1ccc(C2=C(CNC(=O)c3cccs3)[C@H]3CC[C@@H](C2)N3CCOc2ccccc2)cc1	SIRT5 block 30
CN1C2CCC1C(C(=O)O)C(OC(=O)c1ccccc1)C2 (centres undefined)	GSIS activator 40 (no result: SIRT5 block)
O=C(O)[C@H]1[C@H](CO)[C@H]2Cn3c(ccc(-c4ccncc4)c3=O)[C@@H]1N2C(=O)C1CCCC1	none (no result: PDI turbidity)
CCOC(=O)C1CCCN(c2ccc([N+](=O)[O-])c3nonc23)C1 (centres undefined)	S100A4 MyoIIA 170
O=C1NC(=O)N(c2cccc(Cl)c2)C(=O)/C1=C\c1ccc(Sc2nc3ccccc3[nH]2)o1	none
C[C@]12CCC3C(CC[C@H]4C[C@@H](O)CC[C@]34C)C1C[C@@H](Br)[C@@H]2O (some centres undefined)	SIRT5 block 23 (no result: PDI turbidity, GSIS activator)
COc1cccc(N2C(=O)/C(=C/c3ccc(C)o3)C(=O)NC2=S)c1	none
CC12Cc3cn[nH]c3C=C1CCC1C2CCC2(C)C1CCC2(C)O (centres undefined)	SIRT5 block 35
COc1cc(CN2CCN(C(=O)Cc3ccccc3)CC2)cc(OC)c1OC	SIRT5 block 15
CCOC(=O)C1C(OC(=O)c2ccccc2)CC2CCC1N2C (centres undefined)	GSIS activator 41 (no result: SIRT5 block)
COc1ccc(-n2c(/C=C/c3ccc4c(c3)OCO4)nc3ccccc3c2=O)cc1	SIRT5 block 32 (no result: GSIS activator)
CN(c1ccccc1)P(=O)(N1CC1)N1CC1	SIRT5 block 16
CCn1nc(/C=C/c2ccccc2)nc2c(=O)n(C)c(=O)nc1-2	ERp5 inh 38

Source: PubChem BioAssay
